Test results published in ChEMBL document CHEMBL4385631, “Small molecule inhibition of microRNA-21 expression reduces cell viability and microtumor formation” (Bioorg Med Chem, 2019).
The source made the active and inactive calls. The rule behind the calls is not given here.

How the values were obtained:
microRNA 21 [1] = test: Inhibition of miR-21 RNA (unknown origin) in HeLa cells harboring luciferase gene assessed as increase in luminescence at 10 uM after 48 hrs by Bright-glo luciferase assay relative to DMSO; type: cell-based
Outline: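 HeLa-miR21-Luc stable reporter cells treated at 10 µM for 48 h. Luminescence normalized to cell viability and expressed as fold change over DMSO control. Mean ± SD of at least three independent experiments.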

microRNA 122 [2] = test: Inhibition of miR-122 RNA (unknown origin) in HuH7 cells harboring luciferase gene assessed as increase in luminescence at 10 uM after 48 hrs by dual luciferase assay relative to control; type: cell-based
Outline: (§1)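 Huh7-miR122 stable reporter cells treated at 10 µM for 48 h; known miR-122 inhibitor as positive control. Dual luciferase assay; Renilla signal normalized to firefly, then to DMSO. Three independent experiments, mean ± SD; unpaired t-test.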

microRNA 21 [3] = test: Inhibition of miR-21 RNA (unknown origin) in HeLa cells harboring luciferase gene after 48 hrs by Bright-glo luciferase assay; type: cell-based
Outline: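 HeLa-miR21-Luc stable reporter cells treated across a concentration range, then Bright-Glo assay. Luciferase signal normalized first to cell viability, then to DMSO. Three independent experiments; EC50 from nonlinear regression fit.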

[4] = molecular target: Luciferin 4-monooxygenase (Photinus pyralis) (UniProt P08659); test: Inhibition of recombinant firefly luciferase activity assessed as reduction in luminescence at 10 uM by Bright-glo luciferase assay relative to control
Luciferin 4-monooxygenase (Photinus pyralis), sequence (P08659 whole entry): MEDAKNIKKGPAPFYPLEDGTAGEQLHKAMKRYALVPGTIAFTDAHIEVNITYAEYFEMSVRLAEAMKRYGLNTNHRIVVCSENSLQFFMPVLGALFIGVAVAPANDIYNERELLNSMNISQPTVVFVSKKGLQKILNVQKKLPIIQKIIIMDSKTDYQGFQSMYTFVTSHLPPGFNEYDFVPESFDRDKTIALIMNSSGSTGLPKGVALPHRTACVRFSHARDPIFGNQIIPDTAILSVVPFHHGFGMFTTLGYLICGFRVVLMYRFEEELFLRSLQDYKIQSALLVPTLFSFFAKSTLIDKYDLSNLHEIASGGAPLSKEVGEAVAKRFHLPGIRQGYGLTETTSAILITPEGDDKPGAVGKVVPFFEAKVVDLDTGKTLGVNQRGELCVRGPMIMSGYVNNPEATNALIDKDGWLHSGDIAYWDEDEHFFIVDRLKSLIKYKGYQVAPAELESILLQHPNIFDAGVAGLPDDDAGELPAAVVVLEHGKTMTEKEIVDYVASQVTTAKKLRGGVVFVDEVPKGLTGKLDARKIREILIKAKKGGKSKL

HeLa [5] = test: Effect on non-miRNA pathway in human HeLa cells harboring psi-check empty vector assessed as increase in luminescence at 10 uM after 48 hrs by dual luciferase assay relative to control; type: functional
Outline: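 HeLa cells transfected with psiCHECK-empty reporter (sequence not targeted by any known miRNA), then treated at 10 µM for 48 h. Dual luciferase assay; firefly signal normalized to Renilla, then to DMSO. Three independent experiments, mean ± SD; unpaired t-test.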

microRNA 122 [6] = test: Inhibition of miR-122 RNA (unknown origin) in HuH7 cells harboring luciferase gene assessed as reduction in luminescence at 10 uM after 48 hrs by dual luciferase assay relative to control; type: cell-based; outline: as §1
HEK293 = test: Antiproliferative activity against human HEK293 cells cell viability after 72 hrs by XTT assay; type: cell-based; settings: hek293, 72 h
Outline: (§2)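 Cells treated with a serial dilution of compound for 72 h; viability read by XTT assay.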

microRNA 21 [7] = test: Binding affinity to pre-miR-21 RNA (unknown origin) assessed as melting temperature by UV spectroscopic analysis (reference value: 56 degC); type: nucleic-acid assay
HeLa [8] = test: Induction of apoptosis in human HeLa cells assessed as increase in caspase 3/7 activity at 50 uM after 24 hrs by caspase3/7 activity assay relative to control; type: functional
Outline: (§3)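 HeLa cells treated for 24 h, then caspase-3/7 activity assay.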

microRNA 21 [9] = test: Inhibition of miR-21 RNA promoter (unknown origin) in HeLa cells expressing pGL4-miR21p assessed as decrease in miR-21 RNA promoter activity at 10 uM preincubated for 48 hrs followed by pGL4-miR21p transfection after 24 hrs by Bright-glo luciferase assay relative to DMSO; type: cell-based
microRNA 21 [10] = test: Inhibition of miR-21 RNA in human HeLa cells assessed as reduction in matured miR-21 RNA at 10 uM after 48 hrs by RT-qPCR analysis relative to control
microRNA 21 [11] = test: Inhibition of pri-miR-21 RNA in human HeLa cells assessed as decrease in pri-miR-21 RNA level at 10 uM after 48 hrs by RT-qPCR method relative to control; type: cell-based
Outline: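 HeLa cells treated at 10 µM for 48 h; primary miR-21 levels measured by RT-qPCR.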

HeLa [12] = test: Induction of apoptosis in human HeLa cells assessed as increase in caspase 3/7 activity at 10 uM after 24 hrs by caspase3/7 activity assay; type: functional; outline: as §3
microRNA 21 [13] = test: Inhibition of miR-21 RNA in human SKOV3 cells assessed as reduction in matured miR-21 RNA at 10 uM after 48 hrs by RT-qPCR analysis relative to control
microRNA 21 [14] = test: Inhibition of miR-21 RNA in human A549 cells assessed as reduction in matured miR-21 RNA at 10 uM after 48 hrs by RT-qPCR analysis relative to control
HeLa [15] = test: Antiproliferative activity against human HeLa cells cell viability after 72 hrs by XTT assay; type: functional, cell-based; outline: as §2
HeLa [16] = test: Anticlonogenic activity against human HeLa cells assessed as reduction in colony formation after 2 weeks by crystal violet staining based microscopic method; type: functional, cell-based; settings: 336 h
Outline: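 HeLa cells suspended in low-melt agarose and exposed to a dilution series of compound for two weeks at 37 °C, then imaged.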

[17] = molecular target: Luciferin 4-monooxygenase (Photinus pyralis) (UniProt P08659); test: Inhibition of recombinant firefly luciferase activity assessed as reduction in luminescence at 10 uM by Bright-glo luciferase assay

Row | SMILES | fold change (FC) (microRNA 21 [1]) | other results
1 | O=C(COc1ccccc1)Nc1ccc(-c2nc3ccc(Cl)cc3o2)cc1 | 2.65 | –
2 | O=C(Nc1ccc(-c2nc3cc(Cl)ccc3o2)cc1)Oc1ccccc1 | 3.86 | –
3 | O=C(COc1ccccc1)Nc1cccc(-c2nc3ccccc3o2)c1 | 1.75 | –
4 | COc1ccc(SCC(=O)Nc2ccc(-c3nc4cc(Cl)ccc4o3)cc2)cc1 | 2.64 | –
5 | O=C(COc1ccccc1)Nc1ccc(-c2nc3ccccc3s2)cc1 | 1.68 | –
6 | COc1ccc(OCC(=O)Nc2ccc(-c3nc4ccccc4s3)cc2)cc1 | 1.56 | –
7 | O=C(COc1ccc(-c2ccccc2)cc1)Nc1ccc(-c2nc3cc(Cl)ccc3o2)cc1 | 2.64 | –
8 | O=C(COc1ccccc1)Nc1ccc(-c2nc3cc(Cl)ccc3[nH]2)cc1 | 0.41 | –
9 | O=S(=O)(c1ccc2c(c1)CCCN2)N1CCC[C@H]2CCCC[C@@H]21 | – | fold change (FC) (microRNA 122 [2]): > 3.5
10 | O=C(COc1ccccc1)Nc1ccc(-c2nc3cc(Cl)ccc3o2)cc1 | 2.87 | –
11 | COc1ccc(OCC(=O)Nc2ccc(-c3nc4cc(Br)ccc4o3)cc2)cc1 | 6.19 | EC50 (microRNA 21 [3]): 6.4 µM; inhibition (microRNA 21 [3]): Dose-dependent effect; inhibition [4]: 38%; fold change (FC) (HeLa [5]): 1.5 - 1.8
12 | COc1cccc(OCC(=O)Nc2ccc(-c3nc4cc(Cl)ccc4o3)cc2)c1 | 5.37 | EC50 (microRNA 21 [3]): 4.7 µM; inhibition (microRNA 21 [3]): Dose-dependent effect; inhibition [4]: 44%; fold change (FC) (HeLa [5]): 1.5 - 1.8
13 | COc1ccc(OCC(=O)Nc2ccc(-c3nc4ccc(Cl)cc4o3)cc2)cc1 | 3.32 | –
14 | COc1ccc(OCC(=O)Nc2ccc(-c3nc4cc(Cl)ccc4o3)cc2)cc1 | 4.87 | EC50 (microRNA 21 [3]): 6.7 µM; inhibition (microRNA 21 [3]): Dose-dependent effect; fold change (FC) (microRNA 122 [6]): 0.2; Activity (HEK293): Non-Toxic; inhibition [4]: inactive; Tm (microRNA 21 [7]): 56.2 °C; fold change (FC) (HeLa [8]): 2; inhibition (microRNA 21 [9]): 78%; inhibition (microRNA 21 [10]): 57%; inhibition (microRNA 21 [11]): 79%; Activity (HeLa [12]): 50%; inhibition (microRNA 21 [13]): 31%; inhibition (microRNA 21 [14]): 33%; IC50 (HeLa [15]): > 50 µM; Activity (HeLa [5]): inactive; EC50 (HeLa [16]): 7.3 µM
15 | COc1ccc(OCC(=O)Nc2nc3ccc(-c4nc5cc(Cl)ccc5o4)cc3s2)cc1 | 0.03 | –
16 | COc1ccc(OCC(=O)Nc2ccc(-c3nc4ncccc4o3)cc2)cc1 | 2.25 | –
17 | N#Cc1ccc(OCC(=O)Nc2ccc(-c3nc4cc(Cl)ccc4o3)cc2)cc1 | 2.08 | –
18 | O=C(COc1ccc(F)cc1)Nc1ccc(-c2nc3cc(Cl)ccc3o2)cc1 | 2.86 | –
19 | COc1ccc(OCC(=O)Nc2ccc(-c3nc4cc(Cl)ccc4[nH]3)cc2)cc1 | 1.6 | –

Row | SMILES | fold change (FC) (microRNA 21 [1]) | other results
20 | COc1ccc(OCC(=O)Nc2cccc(-c3nc4ccccc4o3)c2)cc1 | 4.73 | –
21 | COc1ccc(OCC(=O)Nc2ccc(-c3nc4ccccc4o3)cc2)cc1 | 0.27 | –
22 | COc1ccc(OC(=O)Nc2ccc(-c3nc4cc(Cl)ccc4o3)cc2)cc1 | 3.48 | –
23 | O=C(COc1ccccc1)Nc1cccc(-c2nc3cc(Cl)ccc3o2)c1 | 2.14 | –
24 | O=C(COc1ccccc1I)Nc1ccc(-c2nc3ccccc3o2)cc1 | 1.53 | –
25 | COc1ccc(OCC(=O)N(C)c2ccc(-c3nc4cc(Cl)ccc4o3)cc2)cc1 | 0.88 | –
26 | COc1ccc(OCC(=O)Nc2ccc(-c3nc4cc(-c5ccccc5)ccc4o3)cc2)cc1 | 7.87 | EC50 (microRNA 21 [3]): 3.5 µM; inhibition (microRNA 21 [3]): Dose-dependent effect; inhibition [4]: 27%; fold change (FC) (HeLa [5]): 1.5 - 1.8
27 | C#CCN(C(=O)COc1ccc(OC)cc1)c1ccc(-c2nc3cc(Cl)ccc3o2)cc1 | 1.61 | –
28 | O=C(COc1ccccc1I)Nc1ccc(-c2nc3ccccc3s2)cc1 | 1.55 | –
29 | COc1ccc(OCC(=O)Nc2ccc(-c3nc4cc(F)ccc4o3)cc2)cc1 | 2.14 | –
30 | O=C(COc1ccccc1)Nc1ccc2cc(-c3nc4cc(Cl)ccc4o3)ccc2c1 | 1.3 | –
31 | COc1ccc(OCC(=O)Nc2cccc(-c3nc4cc(Cl)ccc4o3)c2)cc1 | 3.19 | –
32 | O=C(COc1ccccc1)Nc1ccc(-c2nc3cc(F)ccc3o2)cc1 | 1.58 | –
33 | COc1ccc(NCC(=O)Nc2ccc(-c3nc4cc(Cl)ccc4o3)cc2)cc1 | 0.14 | –
34 | O=C(O)c1cccc(-c2noc(-c3ccccc3F)n2)c1 [ATALUREN] | – | inhibition [17]: 94%; fold change (FC) (HeLa [5]): 1.5 - 1.8
35 | Cc1cc(OCC(=O)Nc2ccc(-c3nc4cc(Cl)ccc4o3)cc2)ccc1C(C)C | 2.23 | –
36 | O=C(COc1ccccc1)Nc1ccc(-c2nc3ccccc3o2)cc1 | 1.47 | –
37 | O=C(COc1ccc([N+](=O)[O-])cc1)Nc1ccc(-c2nc3cc(Cl)ccc3o2)cc1 | 3.58 | –
